Results on six compounds are retold here after ChEMBL document CHEMBL1671867, “Novel polymyxin derivatives carrying only three positive charges are effective antibacterial agents” (Antimicrob Agents Chemother, 2008).

In brackets after ≈: the same amount, converted by molar mass. Bridge positions count the residues as written; N and C are the ends. Square brackets hold non-standard residues; d marks the D form. Peptide text beside a SMILES is read from it. * marks the point of attachment. Decanoyl = CCCCCCCCCC(=O)*; Octanoyl = CCCCCCCC(=O)*; Dab = NCC[C@H](N)C(=O)O; Abu = CC[C@H](N)C(=O)O Where only a bound is given, the exact number is not on record here.

Series [1] relates to V79. As to the kind of experiment: Cytotoxicity against chinese hamster V79 cells at […] to 128 ug/ml after 24 hrs. The series is classed as cell-based, Cricetulus griseus. Conditions: v79, 24 h.
Series [2] in a line: Inhibition of [3H]gentamicin binding to brush border membrane of renal cortex. A digest of the protocol:
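Brush border membrane vesicles prepared from male albino rat renal cortex by Mg2+-EGTA precipitation. Incubated with 20 μM [3H]gentamicin in 10 mM HEPES pH 7.5 with 300 mM mannitol, with or without compound, 60 min at 4°C. Then filtered, washed, and bound radioactivity counted by scintillation. IC50 fitted with the Hill equation.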

Series [3] relates to Enterobacter cloacae. As to the kind of experiment: Antibacterial activity against Enterobacter cloacae ATCC 23355 […] by Etest method in presence of NAB7061. It is filed as functional.
The test system of series [4] is Enterobacter cloacae. Description: Ratio of the MIC for Enterobacter cloacae ATCC 23355 in the absence of NAB7061 to MIC for Enterobacter cloacae ATCC 23355 […] in the presence of 4 ug/ml of NAB7061. The series is classed as functional.
The subject of series [5] is Enterobacter cloacae. Description: Antibacterial activity against Enterobacter cloacae ATCC 23355 […] by Etest method in presence of 4 ug/ml NAB7064. The series is classed as functional.
In series [6] the test system is Escherichia coli. As to the kind of experiment: Antibacterial activity against Escherichia coli IH3080 by Etest method in presence of 4 ug/ml NAB7064. The series is classed as functional.
Series [7] deals with Enterobacter cloacae. As to the kind of experiment: Antibacterial activity against Enterobacter cloacae ATCC 23355 […] by Etest method in presence of 1 ug/ml NAB7061. The series is classed as functional.
Series [8] deals with Escherichia coli. As to the kind of experiment: Antibacterial activity against Escherichia coli IH3080 by Etest method in presence of NAB7061. The series is classed as functional.
In series [9] the test system is Escherichia coli. Description: Antibacterial activity against Escherichia coli IH3080 by Etest method. The series is classed as functional. In short, it runs like this:
(§1)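 E-strip MIC on Mueller-Hinton agar without added peptide; inoculum per manufacturer, matching CLSI M2-A9.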

In series [10] the test system is Klebsiella pneumoniae. Description: Antibacterial activity against Klebsiella pneumoniae ATCC 13883 by Etest method in presence of 4 ug/ml NAB7061. It is filed as functional. A digest of the protocol:
(§2)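 MICs of the antibiotic taken from E-strips on Mueller-Hinton agar, run both with and without peptide. […] Inoculum was prepared per the strip manufacturer, matching CLSI M2-A9.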

Series [11] has as its system Klebsiella pneumoniae. Description: Antibacterial activity against Klebsiella pneumoniae ATCC 13883 by Etest method in presence of 2 ug/ml NAB7061. The series is classed as functional. A digest of the protocol: as §2
The subject of series [12] is Klebsiella pneumoniae. As to the kind of experiment: Antibacterial activity against Klebsiella pneumoniae ATCC 13883 by Etest method. The series is classed as functional. A digest of the protocol: as §2
Series [13] deals with Klebsiella pneumoniae. As to the kind of experiment: Antibacterial activity against Klebsiella pneumoniae ATCC 13883 by Etest method in presence of NAB7061. The series is classed as functional. In short, it runs like this: as §2
Series [14] concerns Enterobacter cloacae. As to the kind of experiment: Antibacterial activity against Enterobacter cloacae ATCC 23355 by Etest method. The series is classed as functional. A digest of the protocol:
as §1

In series [15] the test system is Escherichia coli. As to the kind of experiment: Antibacterial activity against Escherichia coli ATCC 25992 by Etest method. It is filed as functional. A digest of the protocol:
as §1

Series [16] deals with Enterobacter cloacae. Description: Antibacterial activity against Enterobacter cloacae ATCC 23355 […] by Etest method in presence of 2 ug/ml NAB7062. The series is classed as functional.
In series [17] the test system is Klebsiella pneumoniae. Description: Antibacterial activity against Klebsiella pneumoniae ATCC 13883 by Etest method in presence of 1 ug/ml NAB7061. The series is classed as functional. A digest of the protocol: as §2
Series [18] deals with Klebsiella pneumoniae. Description: Ratio of the MIC for Klebsiella pneumoniae ATCC 13883 in the absence of NAB7061 to MIC for Klebsiella pneumoniae ATCC 13883 in the presence of 4 ug/ml of NAB7061. It is filed as functional.
Series [19] has as its system Escherichia coli. Description: Antibacterial activity against Escherichia coli ATCC […] by Etest method in presence of NAB7061. The series is classed as functional.
Series [20] deals with Escherichia coli. Description: Ratio of the MIC for Escherichia coli IH3080 in the absence of NAB7061 to MIC for Escherichia coli IH3080 in the presence of 4 ug/ml of NAB7061. It is filed as functional.
Series [21] concerns Escherichia coli. As to the kind of experiment: Ratio of the MIC for Escherichia coli ATCC 25992 in the absence of NAB7061 to MIC for Escherichia coli ATCC 25992 in the presence of 4 ug/ml of NAB7061. The series is classed as functional.
Series [22] has as its system Escherichia coli. Description: Antibacterial activity against Escherichia coli ATCC […] by Etest method in presence of 4 ug/ml NAB7064. It is filed as functional.
Series [23] concerns Escherichia coli. As to the kind of experiment: Antibacterial activity against Escherichia coli ATCC […] by Etest method in presence of 1 ug/ml NAB7061. The series is classed as functional.
Series [24] has as its system Escherichia coli. Description: Antibacterial activity against Escherichia coli ATCC […] by Etest method in presence of 2 ug/ml NAB7062. It is filed as functional.
In series [25] the test system is Escherichia coli. As to the kind of experiment: Antibacterial activity against Escherichia coli IH3080 by Etest method in presence of 1 ug/ml NAB7061. The series is classed as functional.
For series [26], the system named is Escherichia coli. As to the kind of experiment: Antibacterial activity against Escherichia coli IH3080 by Etest method in presence of 2 ug/ml NAB7062. The series is classed as functional.

As to `CCCCCCCC(=O)N[C@H](C(=O)N[C@@H](CC)C(=O)N[C@H]1CCNC(=O)[C@H]([C@@H](C)O)NC(=O)[C@H](CCN)NC(=O)[C@H](CCN)NC(=O)[C@H](CC(C)C)NC(=O)[C@@H](Cc2ccccc2)NC(=O)[C@H](CCN)NC1=O)[C@@H](C)O` (Octanoyl-T[Abu][Dab][Dab][dF]L[Dab][Dab]T; lactam 3-C), in series [1], the Activity result is recorded as “Non-toxic”. The IC50 in series [2] was found to be 187 µM.
In the case of `CC[C@H]1OC(=O)[C@H](C)[C@@H](O[C@H]2C[C@@](C)(OC)[C@@H](O)[C@H](C)O2)[C@H](C)[C@@H](O[C@@H]2O[C@H](C)C[C@H](N(C)C)[C@H]2O)[C@](C)(O)C[C@@H](C)C(=O)[C@H](C)[C@@H](O)[C@]1(C)O` [ERYTHROMYCIN], the MIC in series [3] was found to be 0.375 µg/mL; in [5], 1.5 µg/mL; in series [6], 0.38 µg/mL; in [7], 48 µg/mL; in [8], 0.25 µg/mL; in series [9], 16 µg/mL (≈ 21.8 µM). In addition, the MIC is 0.5 µg/mL in series [10]; 2 µg/mL in [11]; 24 µg/mL (≈ 32.7 µM) in series [12]; not above 0.143 µg/mL in series [13]; 64 µg/mL (≈ 87.2 µM) in series [14]; 32 µg/mL (≈ 43.6 µM) in series [15]. Also, the MIC is 8 µg/mL in series [16]; 4 µg/mL in series [17]; 0.75 µg/mL in series [22]; 6 µg/mL in series [23]; 2 µg/mL in [24]; 4 µg/mL in series [25]. Further, the MIC in series [26] was determined as 2 µg/mL. Further, the Ratio in series [4] is 21; in series [18] it was 24; in series [20], 32; in series [21] it was 32. Further, the “fractional inhibitory concentration index (FICI)” value in series [19] is recorded as 0.188.
For the compound `CCCCCCCC(=O)N[C@H](C(=O)N[C@H](CO)C(=O)N[C@H]1CCNC(=O)[C@H]([C@@H](C)O)NC(=O)[C@H](CCN)NC(=O)[C@H](CCN)NC(=O)[C@H](CC(C)C)NC(=O)[C@@H](Cc2ccccc2)NC(=O)[C@H](CCN)NC1=O)[C@@H](C)O`, in series [1], the Activity entry is given as “Non-toxic”. In [2], this compound showed an IC50 of 264 µM.
Consider `CC[C@H]1OC(=O)[C@H](C)[C@@H](O[C@H]2C[C@@](C)(OC)[C@@H](O)[C@H](C)O2)[C@H](C)[C@@H](O[C@@H]2O[C@H](C)C[C@H](N(C)C)[C@H]2O)[C@](C)(O)C[C@@H](C)CN(C)[C@H](C)[C@@H](O)[C@]1(C)O` [AZITHROMYCIN], for which the MIC was 0.438 µg/mL in series [3]; 0.19 µg/mL in series [5]; 0.064 µg/mL in [6]; 4 µg/mL in series [7]; 0.173 µg/mL in series [8]; 2 µg/mL (≈ 2.67 µM) in [9]. Besides, the MIC in [10] is 0.047 µg/mL; in [11], 0.19 µg/mL; in series [12], 2 µg/mL (≈ 2.67 µM); in series [13] it was not above 0.126 µg/mL; in series [14], 6 µg/mL (≈ 8.01 µM); in series [15], 3 µg/mL (≈ 4.01 µM). The MIC in [16] was 1.5 µg/mL; in series [17] it was 0.19 µg/mL; in series [22], 0.094 µg/mL; in series [23], 0.5 µg/mL; in [24], 0.19 µg/mL; in [25] it was 0.75 µg/mL. In series [26], the MIC is 0.19 µg/mL. The Ratio in [4] was 32; in series [18], 31; in [20], 31; in [21], 24. Further, in [19], the “fractional inhibitory concentration index (FICI)” value came to 0.157.
In the case of `C/C(=C\C(=O)OCCCCCCCCC(=O)O)C[C@@H]1OC[C@H](C[C@@H]2O[C@H]2[C@@H](C)[C@H](C)O)[C@@H](O)[C@H]1O` [MUPIROCIN], the MIC was found to be 0.293 µg/mL in series [3]; 0.19 µg/mL in series [5]; 1.5 µg/mL in [6]; 24 µg/mL in series [7]; 0.146 µg/mL in [8]; 128 µg/mL (≈ 256 µM) in [9]. Besides, the MIC in series [10] is 2 µg/mL; in [11] it was 12 µg/mL; in [12] it was 64 µg/mL (≈ 128 µM); in [13] it was not above 0.167 µg/mL; in series [14], 48 µg/mL (≈ 95.9 µM); in series [15] it was 256 µg/mL (≈ 511 µM). Moreover, the MIC in series [16] is 8 µg/mL; in [17], 24 µg/mL; in [22], 1.5 µg/mL; in series [23], 16 µg/mL; in [24], 4 µg/mL; in [25], 16 µg/mL. In addition, in [26], the MIC is 12 µg/mL. The Ratio in series [4] worked out at 250; in series [18], 24; in series [20], 64; in series [21], 64. Moreover, in [19], the “fractional inhibitory concentration index (FICI)” value worked out at 0.127.
In the case of `CCCCCCCCCC(=O)N[C@H](C(=O)N[C@H](CO)C(=O)N[C@H]1CCNC(=O)[C@H]([C@@H](C)O)NC(=O)[C@H](CCN)NC(=O)[C@H](CCN)NC(=O)[C@H](CC(C)C)NC(=O)[C@@H](Cc2ccccc2)NC(=O)[C@H](CCN)NC1=O)[C@@H](C)O` (Decanoyl-T[dS][Dab][Dab][dF]L[Dab][Dab]T; lactam 3-C), the Activity result in series [1] is “Non-toxic”. Besides, the IC50 in [2] came out at 198 µM.
